Measurements: ChEMBL document CHEMBL3102768, “Synthesis, biological evaluation and SAR of 3-benzoates of ingenol for treatment of actinic keratosis and non-melanoma skin cancer” (Bioorg Med Chem Lett, 2014)

What was measured:
[1] = Immunostimulatory activity in polymorphonuclear leukocytes (unknown origin) assessed as induction of oxidative burst after 40 mins by fluorescence assay relative to ingenol 3-angelate; assay type: functional
In short: (§1)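 PMN were isolated from fresh buffy coats. Cells were incubated 40 min at ambient temperature with titrated compound (top concentration 10 µM) pre-mixed with hydroethidine. Respiratory burst was read as fluorescence at ex 485/em 579 nm. EC50 is the concentration giving 50% of the maximum effect of ingenol 3-angelate; Emax is the maximal response relative to it.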

[2] = system: Keratinocyte; test: Induction of proimflammatory activity in human primary epidermal keratinocytes assessed as TNFalpha release after 6 hrs relative to ingenol 3-angelate; assay type: functional
In short: (§2)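 Adult log-phase primary epidermal keratinocytes were seeded at 10,000 cells/well. Cells were incubated with titrated compound for 6 h at 37 °C in 5% CO2. Secreted TNFα was measured by Meso Scale 4-spot cytokine plates. EC50 and Emax were referenced to the maximal response of ingenol 3-angelate.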

[3] = system: Keratinocyte; test: Induction of proimflammatory activity in human primary epidermal keratinocytes assessed as IL-8 release after 6 hrs relative to ingenol 3-angelate; assay type: functional
In short: as §2, with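 “IL8” for “TNFα”, “plates or by HTRF.” for “plates.”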

[4] = Immunostimulatory activity in polymorphonuclear leukocytes (unknown origin) assessed as induction of oxidative burst after 40 mins by fluorescence assay; assay type: functional, cell-based; in short: as §1
[5] = target: Protein kinase C delta type (Homo sapiens, UniProt Q05655); test: Activation of PKCdelta (unknown origin) after 40 mins
Sequence of Protein kinase C delta type (Q05655 whole entry): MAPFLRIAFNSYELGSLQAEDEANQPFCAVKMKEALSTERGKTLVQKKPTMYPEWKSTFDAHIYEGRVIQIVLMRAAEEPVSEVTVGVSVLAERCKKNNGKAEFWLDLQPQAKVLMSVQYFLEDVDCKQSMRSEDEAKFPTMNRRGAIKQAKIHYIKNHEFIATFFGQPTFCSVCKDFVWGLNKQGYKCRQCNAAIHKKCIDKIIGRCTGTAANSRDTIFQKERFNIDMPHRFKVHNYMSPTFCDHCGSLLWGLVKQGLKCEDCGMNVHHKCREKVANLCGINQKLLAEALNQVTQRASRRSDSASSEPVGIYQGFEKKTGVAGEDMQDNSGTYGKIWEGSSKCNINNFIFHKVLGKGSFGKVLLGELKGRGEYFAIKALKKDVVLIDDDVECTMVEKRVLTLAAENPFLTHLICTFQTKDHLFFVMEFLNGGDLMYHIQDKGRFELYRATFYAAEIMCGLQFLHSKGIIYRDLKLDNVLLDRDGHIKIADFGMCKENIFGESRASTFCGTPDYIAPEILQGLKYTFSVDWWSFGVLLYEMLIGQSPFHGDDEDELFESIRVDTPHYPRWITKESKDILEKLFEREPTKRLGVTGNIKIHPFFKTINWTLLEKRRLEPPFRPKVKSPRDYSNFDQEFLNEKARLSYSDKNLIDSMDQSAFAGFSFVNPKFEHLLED
In short: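 In vitro PKCδ phosphorylation of a PKC peptide substrate, with 0.05 mg/mL phosphatidylserine and no diacylglycerol. Compounds were tested as a twelve-point semilog dilution series starting at 10 µM. The reaction was started with ATP and run 40 min at room temperature.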

[6] = system: HeLa; test: Induction of necrosis in human HeLa cells assessed as remaining metabolic activity after 30 mins by resazurin dye-based assay; assay type: functional; conditions: 0.5 h, read-out: LC50 (the source's name)
In short: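 HeLa cells were exposed to increasing concentrations up to 400 µM for 30 min at 37 °C. Metabolic activity was then measured with a resazurin-based dye (PrestoBlue). LC50 is the concentration giving 50% loss of metabolic activity.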

[7] = Chemical stability of the compound in aqueous buffer with less than 30% organic solvent assessed as compound recovery at pH 7.4 measured over 16 hrs by HPLC analysis; assay type: physicochemical; conditions: read-out: Drug recovery
In short: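 A DMSO stock was diluted into pre-heated (37 °C) aqueous buffer pH 7.4 to ≤30% v/v organic content. The solution was held at 37 °C in the HPLC autosampler and injected within 5 min, then repeatedly over 16 h. Recovery was taken from the decrease in compound peak area, with UV detection normally at 270 nm.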

[8] = system: Keratinocyte; test: Induction of proimflammatory activity in human primary epidermal keratinocytes assessed as IL-8 release after 6 hrs; assay type: functional, cell-based
In short: as §2, with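 “IL8” for “TNFα”, “plates or by HTRF.” for “plates.”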

[9] = system: Keratinocyte; test: Induction of proimflammatory activity in human primary epidermal keratinocytes assessed as TNFalpha release after 6 hrs; assay type: functional, cell-based; in short: as §2

| SMILES | Emax [1] | Emax [2] | Emax [3] | EC50 [4] | EC50 [5] | CC50 [6] | remaining at 16 h [7] | EC50 [8] | EC50 [9] |
| --- | --- | --- | --- | --- | --- | --- | --- | --- | --- |
| CC1=C[C@]23C(=O)[C@@H](C=C(CO)[C@@H](O)[C@]2(O)[C@H]1OC(=O)c1ccccc1)[C@H]1[C@@H](C[C@H]3C)C1(C)C | 110% | 60% | 54% | 0.006 µM | 0.0061 µM | – | – | – | – |
| CNc1cccc(Cl)c1C(=O)O[C@H]1C(C)=C[C@]23C(=O)[C@@H](C=C(CO)[C@@H](O)[C@]12O)[C@H]1[C@@H](C[C@H]3C)C1(C)C | 124% | 97% | 105% | 0.021 µM | – | 145 µM | > 95% | 0.018 µM | 0.021 µM |
| CNc1cccc(F)c1C(=O)O[C@H]1C(C)=C[C@]23C(=O)[C@@H](C=C(CO)[C@@H](O)[C@]12O)[C@H]1[C@@H](C[C@H]3C)C1(C)C | 123% | 174% | 145% | 0.0093 µM | – | 152 µM | 74% | 0.003 µM | 0.0041 µM |
| CC1=C[C@]23C(=O)[C@@H](C=C(CO)[C@@H](O)[C@]2(O)[C@H]1OC(=O)c1c(C)cccc1NCc1ccccc1)[C@H]1[C@@H](C[C@H]3C)C1(C)C | 103% | 126% | 122% | 0.042 µM | – | 187 µM | > 95% | 0.0038 µM | 0.0076 µM |
| COc1cccc(NCc2ccccc2)c1C(=O)O[C@H]1C(C)=C[C@]23C(=O)[C@@H](C=C(CO)[C@@H](O)[C@]12O)[C@H]1[C@@H](C[C@H]3C)C1(C)C | 112% | 120% | 117% | 0.023 µM | – | 400 µM | > 95% | 0.0066 µM | 0.019 µM |
| CC(=O)Nc1cccc(C)c1C(=O)O[C@H]1C(C)=C[C@]23C(=O)[C@@H](C=C(CO)[C@@H](O)[C@]12O)[C@H]1[C@@H](C[C@H]3C)C1(C)C | 113% | 92% | 92% | 0.538 µM | 0.988 µM | – | 82% | 0.534 µM | 0.632 µM |
| CC1=C[C@]23C(=O)[C@@H](C=C(CO)[C@@H](O)[C@]2(O)[C@H]1OCc1ccccc1)[C@H]1[C@@H](C[C@H]3C)C1(C)C | – | – | 58% | 4.54 µM | > 10 µM | 378 µM | > 95% | 4.52 µM | – |
| CC1=C[C@]23C(=O)[C@@H](C=C(CO)[C@@H](O)[C@]2(O)[C@H]1OC(=O)c1ccccc1C)[C@H]1[C@@H](C[C@H]3C)C1(C)C | 107% | 64% | 58% | 0.0057 µM | – | 115 µM | 73% | 0.015 µM | 0.013 µM |
| CC1=C[C@]23C(=O)[C@@H](C=C(CO)[C@@H](O)[C@]2(O)[C@H]1OC(=O)c1ccccc1C(C)C)[C@H]1[C@@H](C[C@H]3C)C1(C)C | 120% | 96% | 86% | 0.011 µM | – | 110 µM | 70% | 0.0044 µM | 0.0057 µM |
| CC1=C[C@]23C(=O)[C@@H](C=C(CO)[C@@H](O)[C@]2(O)[C@H]1OC(=O)c1ccccc1OC(C)C)[C@H]1[C@@H](C[C@H]3C)C1(C)C | 113% | 101% | 105% | 0.0087 µM | – | 192 µM | 65% | 0.0027 µM | 0.004 µM |
| CC1=C[C@]23C(=O)[C@@H](C=C(CO)[C@@H](O)[C@]2(O)[C@H]1OC(=O)c1ccccc1N)[C@H]1[C@@H](C[C@H]3C)C1(C)C | 116% | 112% | 101% | 0.015 µM | – | 199 µM | 58% | 0.0034 µM | 0.0055 µM |
| CC1=C[C@]23C(=O)[C@@H](C=C(CO)[C@@H](O)[C@]2(O)[C@H]1OC(=O)c1ccccc1NCc1ccccc1)[C@H]1[C@@H](C[C@H]3C)C1(C)C | 127% | 128% | 115% | 0.0086 µM | – | 168 µM | 65% | 0.0012 µM | 0.0015 µM |
| CCCCCCCCCCCCNc1ccccc1C(=O)O[C@H]1C(C)=C[C@]23C(=O)[C@@H](C=C(CO)[C@@H](O)[C@]12O)[C@H]1[C@@H](C[C@H]3C)C1(C)C | 78% | 150% | 111% | 0.025 µM | – | 400 µM | – | 0.016 µM | 0.014 µM |
| CCCCCCCCCCCCCCCCNc1ccccc1C(=O)O[C@H]1C(C)=C[C@]23C(=O)[C@@H](C=C(CO)[C@@H](O)[C@]12O)[C@H]1[C@@H](C[C@H]3C)C1(C)C | 94% | 120% | 125% | 1.34 µM | – | – | 90% | 0.061 µM | 0.2 µM |
| CC1=C[C@]23C(=O)[C@@H](C=C(CO)[C@@H](O)[C@]2(O)[C@H]1OC(=O)c1c(C)cccc1Cl)[C@H]1[C@@H](C[C@H]3C)C1(C)C | 130% | 52% | 52% | 0.0066 µM | – | 126 µM | > 95% | 0.051 µM | 0.054 µM |
| COc1cccc(N)c1C(=O)O[C@H]1C(C)=C[C@]23C(=O)[C@@H](C=C(CO)[C@@H](O)[C@]12O)[C@H]1[C@@H](C[C@H]3C)C1(C)C | 109% | 83% | 111% | 0.025 µM | – | – | > 95% | 0.041 µM | 0.108 µM |
| CC1=C[C@]23C(=O)[C@@H](C=C(CO)[C@@H](O)[C@]2(O)[C@H]1OC(=O)c1c(N)cccc1Cl)[C@H]1[C@@H](C[C@H]3C)C1(C)C | 161% | 108% | 104% | 0.0071 µM | – | 185 µM | 93% | 0.02 µM | 0.028 µM |
| CC1=C[C@]23C(=O)[C@@H](C=C(CO)[C@@H](O)[C@]2(O)[C@H]1OC(=O)c1c(N)cccc1F)[C@H]1[C@@H](C[C@H]3C)C1(C)C | 133% | 104% | 104% | 0.012 µM | – | 201 µM | 66% | 0.0086 µM | 0.01 µM |
| CNc1cccc(C)c1C(=O)O[C@H]1C(C)=C[C@]23C(=O)[C@@H](C=C(CO)[C@@H](O)[C@]12O)[C@H]1[C@@H](C[C@H]3C)C1(C)C | 136% | 143% | 127% | 0.046 µM | – | 105 µM | > 95% | 0.012 µM | 0.016 µM |
| C/C=C(/C)C(=O)O[C@H]1C(C)=C[C@]23C(=O)[C@@H](C=C(CO)[C@@H](O)[C@]12O)[C@H]1[C@@H](C[C@H]3C)C1(C)C [INGENOL MEBUTATE] | – | – | – | 0.0087 µM | – | 230 µM | – | – | – |
